Assay results as given in ChEMBL document CHEMBL3875163, “Novel urea and bis-urea primaquine derivatives with hydroxyphenyl or halogenphenyl substituents: Synthesis and biological evaluation” (Eur J Med Chem, 2016).
Values after ≈ are worked out from the molar mass of the structure shown.

How the values were obtained:
[1] = system: Bacillus spizizenii; assay: Antibacterial activity against Bacillus subtilis ATCC 6633 after 18 hrs by serial microdilution broth assay; type: functional; settings: ATCC 6633, 18 h
How it was run: (§1)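 Broth microdilution MIC per EUCAST for aerobic bacteria in Mueller-Hinton broth, serial dilution 1000 to 0.78125 µg/ml from 10 mg/ml DMSO stocks. Inoculum from trypticase soy broth cultures (18 h, 37 °C), set to 0.5 McFarland in PBS pH 7.4, diluted 1:10. 18 h aerobic incubation at 35 °C in dark, then TTC 0.5 mg/ml for 3 h, HCl-isopropanol, A490. MIC = lowest concentration giving 50% inhibition versus untreated; duplicates.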

[2] = system: Staphylococcus aureus; assay: Antibacterial activity against Staphylococcus aureus ATCC 6538 after 18 hrs by serial microdilution broth assay; type: functional; settings: ATCC 6538, 18 h; how it was run: as §1
[3] = Cytotoxicity against HEK cells assessed as reduction in cell viability at 3.125 to 25 ug/ml after 24 hrs by MTT assay; type: toxicity, cell-based; settings: human, hek293, 24 h
How it was run: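 HEK 293 cells, 5 × 10^3 per well, treated next day for 24 h with compound (range within 200 to 1.5625 µg/ml). MTT 0.5 mg/ml in DMEM/10% FBS, 4 h at 37 °C, 5% CO2; formazan in DMSO, A570. Viability as percent of untreated control; triplicates, three independent experiments.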

[4] = system: Staphylococcus aureus; assay: Antibacterial activity against methicillin sensitive Staphylococcus aureus ATCC 25923 after 18 hrs by serial microdilution broth assay; type: functional; settings: ATCC 25923, 18 h
How it was run: (§2)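 EUCAST-based broth microdilution in Mueller-Hinton broth. Glycerol stock cultures grown in trypticase soy broth 18 h at 37 °C; inoculum in PBS pH 7.4 at 0.5 McFarland, diluted 1:10 in broth. Compounds from DMSO stocks, 1000 to 0.78125 µg/ml; 18 h aerobic, 35 °C, dark. TTC 0.5 mg/ml added, 3 h, then HCl/isopropanol, A490. MIC = lowest concentration giving 50% inhibition vs untreated; duplicates, averaged.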

[5] = Antioxidant activity assessed as DPPH radical scavenging activity at 100 uM after 20 mins relative to control; type: functional
How it was run: (§3)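 Compound in DMSO added to DPPH in absolute ethanol, 0.1 mM final; absorbance at 517 nm after 20 and 60 min at room temperature. At least triplicate.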

[6] = Antioxidant activity assessed as DPPH radical scavenging activity at 100 uM after 60 mins relative to control; type: functional; how it was run: as §3
[7] = Growth inhibition of human CEM cells after 72 hrs by MTT assay; type: functional, cell-based; settings: CCRF-CEM
[8] = system: Bacillus pumilus; assay: Antibacterial activity against Bacillus pumilus NCTC 8241 after 18 hrs by serial microdilution broth assay; type: functional; settings: NCTC 8241, 18 h; how it was run: as §1
[9] = system: Candida albicans; assay: Antifungal activity against Candida albicans ATCC 90028 after 18 hrs by serial microdilution broth assay; type: functional; settings: ATCC 90028, 18 h
How it was run: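 Yeast microdilution in RPMI 1640 with glutamine plus 2% glucose, 1000 to 0.78125 µg/ml from 10 mg/ml DMSO stocks. Growth read with XTT (10 mg/ml) mixed 7:1 with menadione (1 mg/ml in acetone), absorbance at 540 nm. MIC taken as lowest concentration giving 50% growth inhibition versus untreated cells; tests in duplicate.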

[10] = system: Staphylococcus aureus; assay: Antibacterial activity against methicillin sensitive Staphylococcus aureus ATCC 25213 after 18 hrs by serial microdilution broth assay; type: functional; settings: ATCC 25213, 18 h; how it was run: as §1
[11] = system: Pseudomonas aeruginosa; assay: Antibacterial activity against Pseudomonas aeruginosa ATCC 9027 after 18 hrs by serial microdilution broth assay; type: functional; settings: ATCC 9027, 18 h; how it was run: as §2
[12] = Growth inhibition of human MCF7 cells after 72 hrs by MTT assay; type: functional, cell-based; settings: MCF7, 72 h
How it was run: (§4)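 Modified NCI DTP protocol: cells in DMEM with 10% FBS, 2 mM glutamine, antibiotics, 37 °C, 5% CO2; seeded 1 × 10^4 to 3 × 10^4 cells/ml on day 0, exposed to five 10-fold dilutions (10^-8 to 10^-4 M) for 72 h; solvent control. MTT read-out; quadruplicate points in three experiments; IC50 by linear regression of growth percentages bracketing 50%.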

[13] = system: Enterococcus faecalis; assay: Antibacterial activity against vancomycin resistant Enterococcus faecalis MFBF 11419 after 18 hrs by serial microdilution broth assay; type: functional; settings: MFBF 11419, 18 h; how it was run: as §2
[14] = system: Enterococcus faecalis; assay: Antibacterial activity against vancomycin susceptible Enterococcus faecalis ATCC 29212 after 18 hrs by serial microdilution broth assay; type: functional; settings: ATCC 29212, 18 h; how it was run: as §1
[15] = Antioxidant activity assessed as inhibition of AAPH-induced linoleic acid lipid peroxidation at 1 x 10^-4 M by UV-absorbance method relative to control; type: functional
How it was run: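 Linoleic acid peroxidation: 16 mM sodium linoleate dispersion in 0.05 M phosphate buffer pH 7.4 at 37 °C under air, initiated by AAPH (40 mM solution); compound at 1 × 10^-4 M; oxidation followed at 234 nm. At least triplicate.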

[16] = Growth inhibition of mouse L1210 cells after 72 hrs by MTT assay; type: functional, cell-based; settings: L1210, 72 h
[17] = system: Bacillus cereus; assay: Antibacterial activity against Bacillus cereus ATCC 11778 after 18 hrs by serial microdilution broth assay; type: functional; settings: ATCC 11778, 18 h; how it was run: as §1
[18] = Growth inhibition of human MIAPaCa2 cells after 72 hrs by MTT assay; type: functional, cell-based; settings: MIA PaCa-2, 72 h
[19] = Growth inhibition of human HeLa cells after 72 hrs by MTT assay; type: functional, cell-based
[20] = Growth inhibition of human SW620 cells after 72 hrs by MTT assay; type: functional, cell-based; settings: SW-620, 72 h; how it was run: as §4
[21] = Growth inhibition of human Molt4/C8 cells after 72 hrs by MTT assay; type: functional, cell-based; settings: MOLT-4, 72 h
[22] = system: Pseudomonas aeruginosa; assay: Antibacterial activity against multi-drug resistant Pseudomonas aeruginosa MFBF after 18 hrs by serial microdilution broth assay; type: functional; how it was run: as §2
[23] = system: Escherichia coli; assay: Antibacterial activity against Escherichia coli ATCC 10535 after 18 hrs by serial microdilution broth assay; type: functional; settings: ATCC 10535, 18 h; how it was run: as §1
[24] = system: Glycine max; assay: Inhibition of soybean LOX assessed as reduction in conversion of sodium linoleate to 13-hydroperoxylinoleic acid at 1 x 10^-4 M relative to control
How it was run: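 Soybean lipoxygenase incubated at room temperature with sodium linoleate (0.1 mM) and test compound (DMSO stocks); formation of 13-hydroperoxylinoleic acid read at 234 nm. Single-point screening at 1 × 10^-4 M; IC50 from several concentrations. At least triplicate.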

[25] = Hemolytic activity against human RBC at 100 ug/ml after 1 hr relative to control; type: ADME, cell-based, Erythrocyte; settings: red blood cells (RBC), read-out: Activity
[26] = Growth inhibition of human NCI-H460 cells after 72 hrs by MTT assay; type: functional, cell-based; settings: NCI-H460, 72 h; how it was run: as §4
[27] = system: Staphylococcus aureus; assay: Antibacterial activity against methicillin resistant Staphylococcus aureus MFBF 10679 after 18 hrs by serial microdilution broth assay; type: functional; settings: MFBF 10679, 18 h; how it was run: as §2
[28] = system: Staphylococcus aureus; assay: Antibacterial activity against methicillin resistant Staphylococcus aureus MFBF 10682 after 18 hrs by serial microdilution broth assay; type: functional; settings: MFBF 10682, 18 h; how it was run: as §2
[29] = system: Pseudomonas aeruginosa; assay: Antibacterial activity against Pseudomonas aeruginosa ATCC 27853 after 18 hrs by serial microdilution broth assay; type: functional; settings: ATCC 27853, 18 h; how it was run: as §1

With `COc1cc(NC(C)CCCNC(=O)Nc2cc(C(F)(F)F)cc(C(F)(F)F)c2)c2ncccc2c1` (centres undefined) the MIC50 [1] was greater than 100 µg/mL, the MIC50 [2] was 1.6 µg/mL (≈ 3.11 µM) and the Activity [3] was “Toxic”. The MIC50 [4] was 6.3 µg/mL (≈ 12.2 µM), the Activity [5] was 51.7% and the Activity [6] was 55.2%. It also gave an IC50 [7] of 4.1 µM, an MIC50 [8] of 12.5 µg/mL (≈ 24.3 µM) and an MIC50 [9] greater than 100 µg/mL. The MIC50 [10] was 12.5 µg/mL (≈ 24.3 µM), the MIC50 [11] was 100 µg/mL (≈ 194 µM) and the IC50 [12] was 1.6 µM. The MIC50 [13] was greater than 100 µg/mL, the MIC50 [14] was greater than 100 µg/mL and the inhibition [15] was 90.2%. The IC50 [16] was 3.5 µM, the MIC50 [17] was 100 µg/mL (≈ 194 µM) and the IC50 [18] was 4.7 µM. For the same molecule, the IC50 [19] was 3.1 µM, the IC50 [20] was 3.9 µM and the IC50 [21] was 12 µM. The MIC50 [22] was greater than 100 µg/mL, the MIC50 [23] was greater than 100 µg/mL and the inhibition [24] was 42.3%. For the same molecule, the hemolysis at 1 h, 100 ug/ml [25] was less than 1%, the IC50 [26] was 8.3 µM and the MIC50 [27] was greater than 100 µg/mL. The MIC50 [28] was greater than 100 µg/mL and the MIC50 [29] was 12.5 µg/mL (≈ 24.3 µM).
